Source: ChEMBL document CHEMBL4020842, “Discovery of N1-(4-((7-Cyclopentyl-6-(dimethylcarbamoyl)-7 H-pyrrolo[2,3- d]pyrimidin-2-yl)amino)phenyl)- N8-hydroxyoctanediamide as a Novel Inhibitor Targeting Cyclin-dependent Kinase 4/9 (CDK4/9) and Histone Deacetlyase1 (HDAC1) against Malignant Cancer” (J Med Chem, 2018)
Converted amounts (≈) assume the structure as drawn. The source made the active and inactive calls. No cut-off for these calls is given here.

Assays:
A549 [1] = experiment: Induction of apoptosis in human A549 cells assessed as necrotic cells at 10 uM after 48 hrs by annexin V-FITC/propidium iodide staining based flow cytometry (reference value: […]%); type: functional
A549 [2] = experiment: Induction of apoptosis in human A549 cells assessed as late apoptotic cells at 10 uM after 48 hrs by annexin V-FITC/propidium iodide staining based flow cytometry (reference value: 0.88%); type: functional
NCI-H460 [3] = experiment: Induction of apoptosis in human NCI-H460 cells assessed as late apoptotic cells at 1 uM after 48 hrs by annexin V-FITC/propidium iodide staining based flow cytometry (reference value: 1.29%); type: functional
MDA-MB-231 [4] = experiment: Induction of apoptosis in human MDA-MB-231 cells assessed as necrotic cells at 5 uM after 48 hrs by annexin V-FITC/propidium iodide staining based flow cytometry (reference value: […]); type: functional
MDA-MB-231 [5] = experiment: Induction of apoptosis in human MDA-MB-231 cells assessed as necrotic cells at 1 uM after 48 hrs by annexin V-FITC/propidium iodide staining based flow cytometry (reference value: […]); type: functional
Hep 3B2 [6] = experiment: Cell cycle arrest in human Hep3B cells assessed as decrease in S-phase at 625 nM after 24 hrs by propidium iodide staining based flow cytometry; type: functional
Procedure, shortened: (§1)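 Cells were exposed for 24 h to a range of concentrations (625 nM, 2.5 and 10 µM), with DMSO vehicle as control. They were then stained with propidium iodide and analysed by flow cytometry to obtain the percentages of cells in G0/G1, S and G2 phases.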

NCI-H1299 = experiment: Cytotoxicity against human NCI-H1299 cells assessed as reduction in cell viability after 72 hrs by CCK8 assay; type: functional, cell-based; conditions: NCI-H1299, 72 h
NCI-H460 [7] = experiment: Cell cycle arrest in human NCI-H460 cells assessed as accumulation at G0/G1 phase at 625 nM after 24 hrs by propidium iodide staining based flow cytometry; type: functional; procedure, shortened: as §1
T47D = experiment: Cell cycle arrest in human T47D cells assessed as accumulation at G0/G1 phase at 625 nM after 24 hrs by propidium iodide staining based flow cytometry; type: functional; procedure, shortened: as §1
CDK4/Cyclin D3 = CDK4/Cyclin D3 (Homo sapiens, UniProt P11802); experiment: Inhibition of recombinant human full length N-terminal GST-tagged CDK4/Cyclin-D3 co-expressed in baculovirus infected sf21 cells using Rb substrate in presence of [gamma33P]ATP after 10 mins by scintillation counting method
Sequence of CDK4/Cyclin D3 (P11802 whole entry): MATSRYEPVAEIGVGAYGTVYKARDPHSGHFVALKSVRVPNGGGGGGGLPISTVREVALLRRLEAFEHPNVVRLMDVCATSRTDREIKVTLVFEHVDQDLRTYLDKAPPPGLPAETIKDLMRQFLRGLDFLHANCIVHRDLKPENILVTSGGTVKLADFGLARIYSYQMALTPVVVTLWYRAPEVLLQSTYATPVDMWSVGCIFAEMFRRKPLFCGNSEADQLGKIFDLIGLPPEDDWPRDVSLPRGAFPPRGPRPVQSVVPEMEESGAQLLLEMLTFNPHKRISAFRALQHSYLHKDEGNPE
Sequence of CDK4/Cyclin D3 (P30281 whole entry, further chain): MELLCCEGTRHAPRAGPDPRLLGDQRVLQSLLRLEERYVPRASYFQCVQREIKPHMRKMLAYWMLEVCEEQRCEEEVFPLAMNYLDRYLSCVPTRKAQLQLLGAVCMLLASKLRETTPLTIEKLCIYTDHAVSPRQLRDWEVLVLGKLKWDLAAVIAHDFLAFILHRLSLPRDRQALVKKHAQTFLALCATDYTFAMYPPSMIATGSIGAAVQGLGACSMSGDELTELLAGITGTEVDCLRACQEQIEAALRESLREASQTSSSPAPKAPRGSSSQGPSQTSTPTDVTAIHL

HepG2 [8] = experiment: Induction of apoptosis in human HepG2 cells assessed as early apoptotic cells at 1 uM after 48 hrs by annexin V-FITC/propidium iodide staining based flow cytometry (reference value: 0.3%); type: functional
CDK4/CDK9 (Homo sapiens) = CDK4/CDK9 (Homo sapiens) (UniProt P11802+P50750); experiment: Inhibition of CDK4/CDK9 in human T47D cells assessed as reduction in Rb phosphorylation at Ser807/811 residues at 1 uM after 48 hrs by Western blot method; type: cell-based
Sequence of CDK4/CDK9 (Homo sapiens) (P11802 whole entry, looked up): as the sequence (P11802 whole entry) above
Sequence of CDK4/CDK9 (Homo sapiens) (P50750 whole entry, looked up): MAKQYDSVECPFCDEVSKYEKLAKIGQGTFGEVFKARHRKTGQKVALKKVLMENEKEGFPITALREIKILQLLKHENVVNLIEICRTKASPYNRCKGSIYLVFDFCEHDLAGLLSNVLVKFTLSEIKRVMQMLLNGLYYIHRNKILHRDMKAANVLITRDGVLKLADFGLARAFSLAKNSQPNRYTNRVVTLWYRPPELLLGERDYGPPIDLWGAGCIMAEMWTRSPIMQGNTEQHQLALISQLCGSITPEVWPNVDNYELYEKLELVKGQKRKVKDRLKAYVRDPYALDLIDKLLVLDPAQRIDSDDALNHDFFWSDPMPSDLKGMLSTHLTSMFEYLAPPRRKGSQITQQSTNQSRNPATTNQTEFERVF

Hep 3B2 [9] = experiment: Induction of apoptosis in human Hep3B cells assessed as reduction in Bcl2 protein expression after 48 hrs by Western blot method; type: functional, cell-based
Procedure, shortened: (§2)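 Cells were treated with or without compound and control for 48 h, then lysed. Bcl-2 and cleaved caspase 3 were assessed by Western blot.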

HepG2 [10] = experiment: Induction of apoptosis in human HepG2 cells assessed as caspase-3 cleavage after 48 hrs by Western blot method; type: functional, cell-based; procedure, shortened: as §2
Hep 3B2 [11] = experiment: Induction of apoptosis in human Hep3B cells assessed as caspase-3 cleavage after 48 hrs by Western blot method; type: functional, cell-based; procedure, shortened: as §2
[12] = Aqueous solubility in pH 7.4 PBS buffer at 1 mg sonicated for 24 hrs and incubated under unstirred condition for 24 hrs by HPLC method; type: physicochemical
Rattus norvegicus = experiment: Apparent volume of distribution at steady state in Sprague-Dawley rat at 20 mg/kg, ip administered as single dose by HPLC analysis; type: ADME, organism-based; conditions: in vivo

IC50 (CDK4/Cyclin D3): 8.8 nM | inhibition (CDK4/CDK9 (Homo sapiens)): Active | solubility at 24 h [12]: 0.35 µg/mL (≈ 0.653 µM) | Vdss(app) (Rattus norvegicus): 119.94 L/kg
SMILES: CN(C)C(=O)c1cc2cnc(Nc3ccc(NC(=O)CCCCCCC(=O)NO)cc3)nc2n1C1CCCC1
Activity (A549 [1]): 6.38% | Activity (A549 [2]): 27.7% | Activity (NCI-H460 [3]): 1.48% | Activity (MDA-MB-231 [4]): 1.36% | Activity (MDA-MB-231 [5]): 1.65% | Activity (Hep 3B2 [6]): Active | IC50 (NCI-H1299): 1870 nM | Activity (NCI-H460 [7]): Active | Activity (T47D): Active | Activity (HepG2 [8]): 2.6% | Activity (Hep 3B2 [9]): Active | Activity (HepG2 [10]): Active | Activity (Hep 3B2 [11]): Active
